Results from ChEMBL document CHEMBL1152677, “Combretastatin-like chalcones as inhibitors of microtubule polymerisation. Part 2: Structure-based discovery of alpha-aryl chalcones” (Bioorg Med Chem, 2009).

Tests used:
K562 [1] = assay: Antiproliferative activity against human K562 cells after 5 days by MTT assay; format: functional, cell-based; details: K562, 120 h
How it was run: (§1)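 Cells at about 2000 cells/mL (set by doubling time) in RPMI with 10% v/v FCS; compound from DMSO stock, seven twofold serial dilutions plus drug-free control, triplicate wells, 37 °C 5% CO2 for 5 days. MTT (3 mg/mL in PBS) added for 3 h, formazan dissolved in DMSO, OD read at 540 and 690 nm; IC50 derived graphically as percentage of control growth.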

A549 = assay: Antiproliferative activity against human A549 cells after 5 days by MTT assay; format: functional, cell-based; details: A549, 120 h; how it was run: as §1
A2780 = assay: Antiproliferative activity against human A2780 cells after 5 days by MTT assay; format: functional, cell-based; details: A2780, 120 h; how it was run: as §1
K562 [2] = assay: Cell cycle arrest in human K562 cells assessed as accumulation at G0/G1 phase at 10 uL after overnight incubation by propidium iodide staining-based flow cytometry; format: functional
How it was run: (§2)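 Fixed in cold 1:1 acetone:ethanol, washed in PBS, RNAse treated (37 °C, 15 min), stained with propidium iodide 50 µg/mL; DNA content read by flow cytometry, argon laser excitation 488 nm; percentage of cells per phase versus untreated control.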

K562 [3] = assay: Cell cycle arrest in human K562 cells assessed as accumulation at S phase at 10 uL after overnight incubation by propidium iodide staining-based flow cytometry; format: functional; how it was run: as §2
K562 [4] = assay: Cell cycle arrest in human K562 cells assessed as accumulation at G2/M phase at 10 uL after overnight incubation by propidium iodide staining-based flow cytometry; format: functional; how it was run: as §2
P388 = assay: Antiproliferative activity against mouse P388 cells after 5 days by MTT assay; format: functional, cell-based; details: P388, 120 h; how it was run: as §1
L1210 = assay: Antiproliferative activity against mouse L1210 cells after 5 days by MTT assay; format: functional, cell-based; details: L1210, 120 h; how it was run: as §1
[5] = Inhibition of tubulin assembly by spectrophotometry
How it was run: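 Tubulin (10–15 μM stock) in 0.1 M Mes, 1 mM EGTA, 0.5 mM MgCl2, pH 6.6, with GTP, compound in DMSO, assembled on cold at 0 °C then moved to 37 °C. Absorbance at 350 nm followed for 30 min against drug/GTP buffer blanks; change in optical density relative to untreated control gives IC50 for assembly inhibition.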

[6] = Inhibition of tubulin assembly by turbidimetry assay
K562 [7] = assay: Cytotoxicity against human K562 cells; format: functional, cell-based
How it was run: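 K562 cells in RPMI with 10% v/v FCS, at about 2000 cells/mL. Drug in DMSO was serially diluted twofold to give seven concentrations, plus a drug-free control. Cells were plated in triplicate and incubated 5 days at 37 °C, 5% CO2. MTT (3 mg/mL stock) was added for 3 h, formazan dissolved in DMSO, and OD read at 540 and 690 nm. IC50 was found graphically as percent of control growth.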

[8] = Displacement of [3H]colchicine from tubulin

COc1ccc(/C=C(/C(=O)c2cc(OC)c(OC)c(OC)c2)c2ccc(OC)cc2)cc1
IC50 (K562 [1]): 0.04 µM

COc1ccc(/C=C(/C(=O)c2cc(OC)c(OC)c(OC)c2)c2ccc(N(C)C)cc2)cc1
IC50 (K562 [1]): 0.15 µM

COc1ccc(C=C(C(=O)c2cc(OC)c(OC)c(OC)c2)c2ccc(C)cc2)cc1
IC50 (K562 [1]): 0.76 µM

COc1ccc(/C=C(\C)C(=O)c2cc(OC)c(OC)c(OC)c2)cc1O
IC50 (A549): 0.01 µM | IC50 (A2780): 0.0018 µM | Activity (K562 [2]): 10.7% | Activity (K562 [3]): 32.8% | Activity (K562 [4]): 56.4% | IC50 (P388): 0.026 µM | IC50 (L1210): 0.011 µM | IC50 (K562 [1]): 0.0044 µM | IC50 [5]: 3.3 µM | IC50 [6]: 0.46 µM

COc1ccc(C(=Cc2ccccc2)C(=O)c2cc(OC)c(OC)c(OC)c2)cc1
IC50 (K562 [1]): 4.92 µM

COc1ccc(C=C(C(=O)c2cc(OC)c(OC)c(OC)c2)c2ccc(C)cc2)cc1O
IC50 (K562 [1]): 0.032 µM | IC50 [5]: 2.6 µM

COc1ccc(/C=C(/C(=O)c2cc(OC)c(OC)c(OC)c2)c2ccccc2O)cc1
IC50 (K562 [1]): 0.37 µM | IC50 [5]: > 10 µM

COc1ccc(C(=Cc2ccc(OC)c(F)c2)C(=O)c2cc(OC)c(OC)c(OC)c2)cc1
IC50 (K562 [1]): 0.45 µM | IC50 [5]: 4.2 µM

COc1ccc(/C=C(/C(=O)c2cc(OC)c(OC)c(OC)c2)c2ccccc2)cc1
IC50 (K562 [1]): 0.02 µM

COc1ccc(/C=C(/C(=O)c2cc(OC)c(OC)c(OC)c2)c2ccccc2O)cc1F
IC50 (A549): 0.14 µM | IC50 (A2780): 0.04 µM | Activity (K562 [2]): 10.6% | Activity (K562 [3]): 43.6% | Activity (K562 [4]): 45.7% | IC50 (P388): 0.53 µM | IC50 (L1210): 0.06 µM | IC50 (K562 [1]): 0.06 µM | IC50 [5]: 7.2 µM

COc1ccc(C=C(C(=O)c2cc(OC)c(OC)c(OC)c2)c2ccc(C)cc2)cc1[N+](=O)[O-]
IC50 (K562 [1]): 2.43 µM

COc1ccc(C=C(C(=O)c2cc(OC)c(OC)c(OC)c2)c2ccccc2)cc1[N+](=O)[O-]
IC50 (K562 [1]): > 10 µM

COc1ccc(/C=C(/C(=O)c2cc(OC)c(OC)c(OC)c2)c2ccccc2O)cc1O
IC50 (A549): 0.05 µM | IC50 (A2780): 0.034 µM | Activity (K562 [2]): 6.5% | Activity (K562 [3]): 18.1% | Activity (K562 [4]): 75.4% | IC50 (P388): 0.028 µM | IC50 (L1210): 0.036 µM | IC50 (K562 [1]): 0.049 µM | IC50 [5]: 5.5 µM

COc1cc(C(=O)C(=Cc2ccccc2)c2ccc(C)cc2)cc(OC)c1OC
IC50 (K562 [1]): 2.97 µM

COc1cc(C(=O)C(=Cc2ccccc2)c2ccccc2)cc(OC)c1OC
IC50 (K562 [1]): 6.3 µM

COc1ccc(C=C(C(=O)c2cc(OC)c(OC)c(OC)c2)c2ccc(OC)cc2)cc1
IC50 (K562 [1]): 0.5 µM

COc1ccc(C(=Cc2ccc(OC)c([N+](=O)[O-])c2)C(=O)c2cc(OC)c(OC)c(OC)c2)cc1
IC50 (K562 [1]): 2.66 µM

COc1ccc(C(=Cc2ccc(OC)c(O)c2)C(=O)c2cc(OC)c(OC)c(OC)c2)cc1
IC50 (A549): 0.68 µM | IC50 (A2780): 0.01 µM | Activity (K562 [2]): 10.8% | Activity (K562 [3]): 34.6% | Activity (K562 [4]): 54.6% | IC50 (P388): 0.02 µM | IC50 (L1210): 0.16 µM | IC50 (K562 [1]): 0.012 µM | IC50 [5]: 2.1 µM

COc1ccc(C=C(C(=O)c2cc(OC)c(OC)c(OC)c2)c2ccccc2)cc1F
IC50 (K562 [1]): 0.79 µM

COc1ccc(C=C(C(=O)c2cc(OC)c(OC)c(OC)c2)c2ccc(C)cc2)cc1F
IC50 (K562 [1]): 0.57 µM | IC50 [5]: 4.4 µM

COc1ccc(/C=C(/C(=O)c2cc(OC)c(OC)c(OC)c2)c2ccccc2O)cc1O[Si](C)(C)C(C)(C)C
IC50 (K562 [1]): 0.38 µM | IC50 [5]: > 10 µM

COc1ccc(/C=C\c2cc(OC)c(OC)c(OC)c2)cc1O [COMBRETASTATIN A4]
IC50 (A549): 0.0078 µM | IC50 (A2780): 0.0019 µM | Activity (K562 [2]): 14% | Activity (K562 [3]): 23.3% | Activity (K562 [4]): 62.7% | IC50 (P388): 0.0031 µM | IC50 (L1210): 0.0023 µM | IC50 (K562 [7]): 0.0014 µM | Activity [8]: 92% | IC50 (K562 [1]): 0.0032 µM | IC50 [5]: 3.7 µM

COc1cc2c(c(OC)c1OC)-c1ccc(OC)c(=O)cc1[C@@H](NC(C)=O)CC2 [COLCHICINE]
IC50 [6]: 2.6 µM

COc1ccc(/C=C(/C(=O)c2cc(OC)c(OC)c(OC)c2)c2ccc(OC)cc2OC)cc1
IC50 (K562 [1]): 0.09 µM
